# Data from ChEMBL document CHEMBL3232844, “Synthesis and structure activity relationships of schweinfurthin indoles” (2014).
# Key:
# Format in all cases: functional
# T47D = experiment: Cytotoxicity against human T47D cells
# Method in brief: (§1)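 Cell line run as part of the 60-cell-line screening panel; growth inhibition was reported as a GI50 for each line.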
# 786-0 = experiment: Cytotoxicity against human 786-0 cells
# Method in brief: (§2)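 Tested in a 60-cell-line human tumor panel screen; the read-out is growth inhibition, reported as GI50 for each cell line.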
# BT-549 = experiment: Cytotoxicity against human BT549 cells; method in brief: as §2
# [1] = Cytotoxicity against human OVCAR4 cells; method in brief: as §2
# SK-MEL-2 = experiment: Cytotoxicity against human SK-MEL-2 cells; method in brief: as §2
# SF-268 = experiment: Cytotoxicity against human SF268 cells; method in brief: as §2
# IGROV-1 = experiment: Cytotoxicity against human IGROV1 cells; method in brief: as §2
# [2] = Cytotoxicity against human HCT15 cells; method in brief: as §2
# HCT-116 = experiment: Cytotoxicity against human HCT116 cells; method in brief: as §2
# MDA-MB-435 = experiment: Cytotoxicity against human MDA-MB-435 cells; method in brief: as §2
# NCI-H23 = experiment: Cytotoxicity against human NCI-H23 cells; method in brief: as §2
# K562 = experiment: Cytotoxicity against human K562 cells; method in brief: as §2
# [3] = Cytotoxicity against human NCI-ADR-RES cells; method in brief: as §2
# SNB-75 = experiment: Cytotoxicity against human SNB75 cells; method in brief: as §1
# [4] = Cytotoxicity against human UACC257 cells; method in brief: as §1
# CAKI-1 = experiment: Cytotoxicity against human Caki1 cells; method in brief: as §2
# SF-539 = experiment: Cytotoxicity against human SF539 cells; method in brief: as §2
# [5] = Cytotoxicity against human UO31 cells; method in brief: as §1
# MOLT-4 = experiment: Cytotoxicity against human MOLT4 cells; method in brief: as §2
# M14 = experiment: Cytotoxicity against human M14 cells; method in brief: as §2
# [6] = Cytotoxicity against human OVCAR8 cells; method in brief: as §2
# LOX IMVI = experiment: Cytotoxicity against human LOXIMVI cells; method in brief: as §2
# [7] = Cytotoxicity against human OVCAR3 cells; method in brief: as §2
# HCC 2998 = experiment: Cytotoxicity against human HCC2998 cells; method in brief: as §2
# TK-10 = experiment: Cytotoxicity against human TK10 cells; method in brief: as §1
# RXF 393 = experiment: Cytotoxicity against human RXF393 cells; method in brief: as §2
# MDA-MB-231 = experiment: Cytotoxicity against human MDA-MB-231 cells; method in brief: as §2
# HL-60(TB) = experiment: Cytotoxicity against human HL-60(TB) cells
# Method in brief: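 Tested within the NCI 60-cell-line screen, with GI50 as the read-out. Values are the average of two independent experiments. The lowest concentration tested was 10 nM.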
# ACHN = experiment: Cytotoxicity against human ACHN cells; method in brief: as §2
# SN12C = experiment: Cytotoxicity against human SN12C cells; method in brief: as §2
# A498 = experiment: Cytotoxicity against human A498 cells; method in brief: as §2
# SF-295 = experiment: Cytotoxicity against human SF295 cells; method in brief: as §2
# A549 = experiment: Cytotoxicity against human A549 cells; method in brief: as §2
# [8] = Cytotoxicity against human OVCAR5 cells; method in brief: as §2
# SK-OV-3 = experiment: Cytotoxicity against human SKOV3 cells; method in brief: as §2
# U-251 = experiment: Cytotoxicity against human U251 cells; method in brief: as §1
# MCF7 = experiment: Cytotoxicity against human MCF7 cells; method in brief: as §2
# KM12 = experiment: Cytotoxicity against human KM12 cells; method in brief: as §2
# NCI-H226 = experiment: Cytotoxicity against human NCI-H226 cells; method in brief: as §2
# HT-29 = experiment: Cytotoxicity against human HT-29 cells; method in brief: as §2
# NCI-H460 = experiment: Cytotoxicity against human NCI-H460 cells; method in brief: as §2
# [9] = Cytotoxicity against human EKVX cells; method in brief: as §2
# DU-145 = experiment: Cytotoxicity against human DU145 cells; method in brief: as §2
# [10] = read-out: pLC50 (the source's name) (converted)
compound,measurement,setting,value
COc1cc(/C=C/c2cc(OC)c3cc[nH]c3c2)cc2c1O[C@]1(C)CC[C@@H](O)C(C)(C)[C@H]1C2,GI50,T47D,2820 nM
same,CC50,T47D; [10],> 100 µM
same,TGI,T47D; read-out: pTGI (converted),50.1 µM
same,GI50,786-0,72.4 nM
same,LC50 (concentration killing 50% of cells),786-0,3.02 µM
same,TGI,786-0; read-out: pTGI (converted),468 nM
same,GI50,BT-549,229 nM
same,CC50,BT-549; [10],> 100 µM
same,TGI,BT-549; read-out: pTGI (converted),3.09 µM
same,GI50,[1]; OVCAR-4,871 nM
same,CC50,"[1]; OVCAR-4, read-out: pLC50 (the source's name) (converted)",> 100 µM
same,TGI,"[1]; OVCAR-4, read-out: pTGI (converted)",26.9 µM
same,GI50,SK-MEL-2,309 nM
same,CC50,SK-MEL-2; [10],> 100 µM
same,TGI,SK-MEL-2; read-out: pTGI (converted),1740 nM
same,GI50,SF-268,282 nM
same,CC50,SF-268; [10],10 µM
same,TGI,SF-268; read-out: pTGI (converted),10.2 µM
same,GI50,IGROV-1,977 nM
same,CC50,IGROV-1; [10],> 100 µM
same,TGI,IGROV-1; read-out: pTGI (converted),13.5 µM
same,GI50,[2]; HCT-15,398 nM
same,CC50,"[2]; HCT-15, read-out: pLC50 (the source's name) (converted)",> 100 µM
same,TGI,"[2]; HCT-15, read-out: pTGI (converted)",7.94 µM
same,GI50,HCT-116,537 nM
same,CC50,HCT-116; [10],6.03 µM
same,TGI,HCT-116; read-out: pTGI (converted),2040 nM
same,GI50,MDA-MB-435,355 nM
same,CC50,MDA-MB-435; [10],> 100 µM
same,TGI,MDA-MB-435; read-out: pTGI (converted),2570 nM
same,GI50,NCI-H23,692 nM
same,CC50,NCI-H23; [10],> 100 µM
same,TGI,NCI-H23; read-out: pTGI (converted),3.39 µM
same,GI50,K562,324 nM
same,CC50,K562; [10],> 100 µM
same,TGI,K562; read-out: pTGI (converted),1380 nM
same,GI50,[3],2090 nM
same,CC50,[3]; [10],> 100 µM
same,TGI,[3]; read-out: pTGI (converted),20 µM
same,GI50,SNB-75,93.3 nM
same,TGI,SNB-75; read-out: pTGI (converted),468 nM
same,GI50,[4]; UACC-257,295 nM
same,TGI,"[4]; UACC-257, read-out: pTGI (converted)",759 nM
same,GI50,CAKI-1,79.4 nM
same,LC50,CAKI-1,851 nM
same,TGI,CAKI-1; read-out: pTGI (converted),269 nM
same,GI50,SF-539,141 nM
same,CC50,SF-539; [10],3.09 µM
same,TGI,SF-539; read-out: pTGI (converted),468 nM
same,GI50,[5]; UO-31,186 nM
same,LC50,[5]; UO-31,> 100 µM
same,TGI,"[5]; UO-31, read-out: pTGI (converted)",977 nM
same,GI50,MOLT-4,91.2 nM
same,CC50,MOLT-4; [10],> 100 µM
same,TGI,MOLT-4; read-out: pTGI (converted),490 nM
same,GI50,M14,174 nM
same,CC50,M14; [10],741 nM
same,TGI,M14; read-out: pTGI (converted),355 nM
same,GI50,[6]; OVCAR-8,3.63 µM
same,CC50,"[6]; OVCAR-8, read-out: pLC50 (the source's name) (converted)",> 100 µM
same,TGI,"[6]; OVCAR-8, read-out: pTGI (converted)",25.1 µM
same,GI50,LOX IMVI,389 nM
same,CC50,LOX IMVI; [10],4.47 µM
same,TGI,LOX IMVI; read-out: pTGI (converted),1480 nM
same,GI50,[7]; OVCAR-3,1200 nM
same,CC50,"[7]; OVCAR-3, read-out: pLC50 (the source's name) (converted)",10 µM
same,TGI,"[7]; OVCAR-3, read-out: pTGI (converted)",3.16 µM
same,GI50,HCC 2998,2240 nM
same,CC50,HCC 2998; [10],49 µM
same,TGI,HCC 2998; read-out: pTGI (converted),11.2 µM
same,GI50,TK-10,1550 nM
same,LC50,TK-10,> 100 µM
same,TGI,TK-10; read-out: pTGI (converted),11 µM
same,GI50,RXF 393,24 nM
same,LC50,RXF 393,316 nM
same,TGI,RXF 393; read-out: pTGI (converted),60.3 nM
same,GI50,MDA-MB-231,851 nM
same,LC50,MDA-MB-231,> 100 µM
same,TGI,MDA-MB-231; read-out: pTGI (converted),4.57 µM
same,GI50,HL-60(TB),138 nM
same,CC50,HL-60(TB); [10],> 100 µM
same,TGI,HL-60(TB); read-out: pTGI (converted),1320 nM
same,GI50,ACHN,575 nM
same,LC50 (concentration killing 50% of cells),ACHN,> 100 µM
same,TGI,ACHN; read-out: pTGI (converted),6.92 µM
same,GI50,SN12C,6.17 µM
same,LC50,SN12C,> 100 µM
same,TGI,SN12C; read-out: pTGI (converted),51.3 µM
same,GI50,A498,245 nM
same,TGI,A498; read-out: pTGI (converted),813 nM
same,GI50,SF-295; read-out: GI50,55 nM
same,GI50,SF-295; read-out: pGI50 (converted),55 nM
same,CC50,SF-295; [10],794 nM
same,TGI,SF-295; read-out: pTGI (converted),224 nM
same,GI50,A549,871 nM
same,CC50,A549; [10],> 100 µM
same,TGI,A549; read-out: pTGI (converted),17.8 µM
same,GI50,[8]; OVCAR-5,1000 nM
same,CC50,"[8]; OVCAR-5, read-out: pLC50 (the source's name) (converted)",> 100 µM
same,TGI,"[8]; OVCAR-5, read-out: pTGI (converted)",6.03 µM
same,GI50,SK-OV-3,339 nM
same,TGI,SK-OV-3; read-out: pTGI (converted),1290 nM
same,GI50,U-251,331 nM
same,CC50,U-251; [10],31.6 µM
same,TGI,U-251; read-out: pTGI (converted),3.63 µM
same,GI50,MCF7,389 nM
same,LC50,MCF7,> 100 µM
same,TGI,MCF7; read-out: pTGI (converted),2000 nM
same,GI50,KM12,191 nM
same,CC50,KM12; [10],3.63 µM
same,TGI,KM12; read-out: pTGI (converted),468 nM
same,GI50,NCI-H226,1740 nM
same,CC50,NCI-H226; [10],58.9 µM
same,TGI,NCI-H226; read-out: pTGI (converted),7.08 µM
same,GI50,HT-29,288 nM
same,CC50,HT-29; [10],> 100 µM
same,TGI,HT-29; read-out: pTGI (converted),1780 nM
same,GI50,NCI-H460,380 nM
same,CC50,NCI-H460; [10],37.2 µM
same,TGI,NCI-H460; read-out: pTGI (converted),2290 nM
same,GI50,[9],537 nM
same,CC50,[9]; [10],> 100 µM
same,TGI,[9]; read-out: pTGI (converted),6.03 µM
same,GI50,DU-145,1070 nM
same,LC50 (50% lethal concentration),DU-145,> 100 µM
same,TGI,DU-145; read-out: pTGI (converted),4.37 µM
